Reference: ChEMBL document CHEMBL4311951, “Potent and Preferential Degradation of CDK6 via Proteolysis Targeting Chimera Degraders” (J Med Chem, 2019)
Each block holds one compound with its values, some of them ahead of it. Activity calls are given as the source filed them. The calls are words filed in the database; no cut-off is given here.

Key:
[1] = biological target: Protein cereblon/Cyclin-dependent kinase 6 (Homo sapiens, UniProt Q00534+Q96SW2); experiment: Induction of CRBN-mediated CDK6 degradation in human U251 cells after 24 hrs by immunoblot analysis; format: cell-based
[2] = biological target: T1, von Hippel-Lindau disease tumor suppressor/Cyclin-dependent kinase 6 (Homo sapiens) (UniProt Q00534+P40337); experiment: Induction of VHL-mediated CDK6 degradation in human U251 cells at 1 uM after 24 hrs by immunoblot analysis; format: cell-based
T1 sequence (P40337 whole entry, looked up): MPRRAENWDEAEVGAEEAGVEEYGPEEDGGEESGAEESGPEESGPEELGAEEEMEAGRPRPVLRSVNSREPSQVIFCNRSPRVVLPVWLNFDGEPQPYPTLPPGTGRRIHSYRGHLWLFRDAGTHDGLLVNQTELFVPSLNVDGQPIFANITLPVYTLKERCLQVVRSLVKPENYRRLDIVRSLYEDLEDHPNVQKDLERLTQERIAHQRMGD
T1 sequence (Q00534 whole entry, looked up): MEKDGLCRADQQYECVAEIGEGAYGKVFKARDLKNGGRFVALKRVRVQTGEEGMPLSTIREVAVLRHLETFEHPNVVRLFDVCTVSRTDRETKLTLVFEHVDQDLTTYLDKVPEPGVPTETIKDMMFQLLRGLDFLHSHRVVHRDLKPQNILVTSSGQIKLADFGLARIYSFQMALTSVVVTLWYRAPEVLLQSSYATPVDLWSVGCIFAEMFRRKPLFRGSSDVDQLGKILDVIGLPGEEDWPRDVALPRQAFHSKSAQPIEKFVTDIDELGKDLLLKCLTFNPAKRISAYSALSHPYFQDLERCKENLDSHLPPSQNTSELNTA

[3] = biological target: von Hippel-Lindau disease tumor suppressor/Cyclin-dependent kinase 4 (Homo sapiens) (UniProt P11802+P40337); experiment: Induction of VHL-mediated CDK4 degradation in human U251 cells at 1 uM after 24 hrs by immunoblot analysis; format: cell-based
Chain of von Hippel-Lindau disease tumor suppressor/Cyclin-dependent kinase 4 (Homo sapiens) (P11802 2-303 limits assumed): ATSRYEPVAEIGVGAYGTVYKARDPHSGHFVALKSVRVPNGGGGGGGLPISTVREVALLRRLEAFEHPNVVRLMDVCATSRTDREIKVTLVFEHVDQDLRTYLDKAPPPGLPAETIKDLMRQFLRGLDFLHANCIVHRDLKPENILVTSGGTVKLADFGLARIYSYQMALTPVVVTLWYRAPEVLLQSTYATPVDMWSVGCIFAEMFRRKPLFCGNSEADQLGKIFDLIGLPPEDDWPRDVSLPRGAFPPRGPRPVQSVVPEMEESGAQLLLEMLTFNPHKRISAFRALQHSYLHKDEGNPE
Chain of von Hippel-Lindau disease tumor suppressor/Cyclin-dependent kinase 4 (Homo sapiens) (P40337 whole entry partner): as the sequence (P40337 whole entry, looked up) above

[4] = biological target: T1, von Hippel-Lindau disease tumor suppressor/Cyclin-dependent kinase 6 (Homo sapiens); experiment: Induction of VHL-mediated CDK6 degradation in human DAOY cells at 1 uM after 24 hrs by immunoblot analysis; format: cell-based
Summary of the method: (§1)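 Medulloblastoma DAOY cells treated 24 h with PROTACs at 1 μM; CDK6 levels then assessed by immunoblot. Palbociclib at 500 nM and 1 μM as positive control.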

[5] = biological target: Protein cereblon/Cyclin-dependent kinase 4 (Homo sapiens, UniProt P11802+Q96SW2); experiment: Induction of CRBN-mediated CDK4 degradation in human U251 cells after 24 hrs by immunoblot analysis; format: cell-based
Chain of Protein cereblon/Cyclin-dependent kinase 4 (P11802 whole entry): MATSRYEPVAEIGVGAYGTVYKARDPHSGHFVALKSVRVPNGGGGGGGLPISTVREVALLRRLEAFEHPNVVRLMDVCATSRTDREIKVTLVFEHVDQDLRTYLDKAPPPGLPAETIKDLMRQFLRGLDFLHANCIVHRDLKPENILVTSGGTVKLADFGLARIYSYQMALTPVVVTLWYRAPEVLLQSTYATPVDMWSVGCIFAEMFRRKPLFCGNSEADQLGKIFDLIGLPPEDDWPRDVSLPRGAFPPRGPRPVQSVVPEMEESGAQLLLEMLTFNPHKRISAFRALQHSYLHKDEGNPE
Chain of Protein cereblon/Cyclin-dependent kinase 4 (Q96SW2 whole entry): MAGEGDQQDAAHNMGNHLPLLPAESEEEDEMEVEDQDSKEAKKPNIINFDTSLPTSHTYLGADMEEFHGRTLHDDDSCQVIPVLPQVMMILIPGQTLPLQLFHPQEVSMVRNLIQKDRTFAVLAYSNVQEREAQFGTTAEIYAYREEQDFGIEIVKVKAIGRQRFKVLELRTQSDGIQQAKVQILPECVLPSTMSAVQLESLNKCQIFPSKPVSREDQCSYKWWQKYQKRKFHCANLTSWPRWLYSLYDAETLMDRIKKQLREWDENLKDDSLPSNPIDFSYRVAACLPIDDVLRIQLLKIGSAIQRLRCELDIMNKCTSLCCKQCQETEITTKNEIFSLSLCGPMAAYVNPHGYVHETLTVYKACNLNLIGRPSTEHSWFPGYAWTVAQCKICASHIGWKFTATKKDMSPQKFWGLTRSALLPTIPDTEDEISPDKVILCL

[6] = biological target: T2, E3 ubiquitin-protein ligase Mdm2/CDK6 (Homo sapiens) (UniProt Q00987+Q00534); experiment: Induction of MDM2-mediated CDK6 degradation in human DAOY cells at 1 uM after 24 hrs by immunoblot analysis; format: cell-based; summary of the method: as §1
T2 sequence (Q00534 whole entry, looked up): as the sequence (Q00534 whole entry, looked up) above
T2 sequence (Q00987 whole entry, looked up): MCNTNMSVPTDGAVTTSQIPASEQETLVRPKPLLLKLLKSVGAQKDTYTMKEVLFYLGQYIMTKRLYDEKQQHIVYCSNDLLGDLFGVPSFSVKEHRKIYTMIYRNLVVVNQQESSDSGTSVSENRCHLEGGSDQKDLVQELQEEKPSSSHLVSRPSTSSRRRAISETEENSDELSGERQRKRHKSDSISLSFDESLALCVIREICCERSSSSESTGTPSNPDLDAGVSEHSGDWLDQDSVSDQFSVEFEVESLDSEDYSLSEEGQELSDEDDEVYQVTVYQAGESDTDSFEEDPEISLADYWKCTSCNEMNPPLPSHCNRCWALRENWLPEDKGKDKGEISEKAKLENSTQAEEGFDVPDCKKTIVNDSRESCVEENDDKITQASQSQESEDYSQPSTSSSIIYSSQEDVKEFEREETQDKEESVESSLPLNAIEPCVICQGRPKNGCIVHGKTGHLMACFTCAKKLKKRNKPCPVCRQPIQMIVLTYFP

[7] = system: E3 ubiquitin-protein ligase Mdm2/Cyclin-dependent kinase 4 (Homo sapiens); experiment: Induction of MDM2-mediated CDK4 degradation in human U251 cells at 1 uM after 24 hrs by immunoblot analysis
[8] = biological target: T2, E3 ubiquitin-protein ligase Mdm2/CDK6 (Homo sapiens); experiment: Induction of MDM2-mediated CDK6 degradation in human U251 cells at 1 uM after 24 hrs by immunoblot analysis; format: cell-based
Homo sapiens [9] = organism: Homo sapiens; experiment: Induction of cIAP-mediated CDK4 degradation in human U251 cells at 1 uM after 24 hrs by immunoblot analysis; format: cell-based
Daoy = experiment: Induction of cIAP-mediated CDK6 degradation in human DAOY cells at 1 uM after 24 hrs by immunoblot analysis; format: cell-based; summary of the method: as §1
Homo sapiens [10] = organism: Homo sapiens; experiment: Induction of cIAP-mediated CDK6 degradation in human U251 cells at 1 uM after 24 hrs by immunoblot analysis; format: cell-based
JeKo-1 = experiment: Antiproliferative activity against human JeKo1 cells after 84 hrs by CCK8 assay; format: functional, cell-based
Summary of the method: (§2)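 Suspension haematopoietic lines seeded in triplicate in 96-well plates; drug stock added immediately to the final concentrations. After 84 h culture, CCK-8 reagent added and absorbance at OD450 nm read after 2 h incubation.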

RPMI-8226 = experiment: Antiproliferative activity against human RPMI8226 cells after 84 hrs by CCK8 assay; format: functional, cell-based; summary of the method: as §2
[11] = (§3) Antiproliferative activity against human Mino cells after 84 hrs by CCK8 assay; format: functional, cell-based; summary of the method: as §2
MM1.S = experiment: Antiproliferative activity against human MM1S cells after 84 hrs by CCK8 assay; format: functional, cell-based; summary of the method: as §2
THP-1 = experiment: Antiproliferative activity against human THP1 cells after 84 hrs by CCK8 assay; format: functional, cell-based; summary of the method: as §2
HL-60 = experiment: Antiproliferative activity against human HL60 cells after 84 hrs by CCK8 assay; format: functional, cell-based; summary of the method: as §2
Homo sapiens [12] = organism: Homo sapiens; experiment: as §3; format: functional, cell-based; summary of the method: as §2

Activity [1]: inactive
SMILES: CN(C)C(=O)c1cc2cnc(Nc3ccc(N4CCN(Cc5cn(CCOCCOCCOCCNc6cccc7c6C(=O)N(C6CCC(=O)NC6=O)C7=O)nn5)CC4)cn3)nc2n1C1CCCC1 (configuration not stated)

Activity [2]: inactive
Activity [3]: inactive
Activity [4]: inactive
SMILES: CC(=O)c1c(C)c2cnc(Nc3ccc(N4CCN(Cc5cn(CCOCCOCCOCCNC(=O)CCC(=O)N[C@H](C(=O)N6C[C@H](O)C[C@H]6C(=O)NCc6ccc(-c7scnc7C)cc6)C(C)(C)C)nn5)CC4)cn3)nc2n(C2CCCC2)c1=O

Activity [2]: inactive
Activity [3]: inactive
Activity [4]: inactive
SMILES: CC(=O)c1c(C)c2cnc(Nc3ccc(N4CCN(Cc5cn(CCOCCOCCOCCOCCNC(=O)CCC(=O)N[C@H](C(=O)N6C[C@H](O)C[C@H]6C(=O)NCc6ccc(-c7scnc7C)cc6)C(C)(C)C)nn5)CC4)cn3)nc2n(C2CCCC2)c1=O

DC50 [5]: > 0.05 µM
DC50 [1]: 0.0017 µM
SMILES: CC(=O)c1c(C)c2cnc(Nc3ccc(N4CCN(Cc5cn(CCCCCCc6cccc7c6C(=O)N(C6CCC(=O)NC6=O)C7=O)nn5)CC4)cn3)nc2n(C2CCCC2)c1=O (configuration not stated)

Activity [6]: inactive
Activity [7]: inactive
Activity [8]: inactive
SMILES: COc1ccc(C2=N[C@H](c3ccc(Cl)cc3)[C@H](c3ccc(Cl)cc3)N2C(=O)N2CCN(CC(=O)NCCOCCOCCn3cc(CN4CCN(c5ccc(Nc6ncc7c(C)c(C(C)=O)c(=O)n(C8CCCC8)c7n6)nc5)CC4)nn3)CC2)c(OC(C)C)c1

DC50 [5]: > 0.05 µM
DC50 [1]: 0.0016 µM
SMILES: CC(=O)c1c(C)c2cnc(Nc3ccc(N4CCN(CCOCCOCCNc5cccc6c5C(=O)N(C5CCC(=O)NC5=O)C6=O)CC4)cn3)nc2n(C2CCCC2)c1=O (configuration not stated)

SMILES: CC(=O)c1c(C)c2cnc(Nc3ccc(N4CCN(Cc5cn(CCOCCOCCOCCOCCNC(=O)[C@H](CC(C)C)NC(=O)[C@@H](O)[C@H](N)Cc6ccccc6)nn5)CC4)cn3)nc2n(C2CCCC2)c1=O
Activity (Homo sapiens [9]): inactive
Activity (Daoy): inactive
Activity (Homo sapiens [10]): inactive

DC50 [5]: > 0.5 µM
DC50 [1]: 0.145 µM
SMILES: Cc1nc2c(F)cc(-c3nc(Nc4ccc(CN5CCN(Cc6cn(CCOCCOCCOCCOCCNc7cccc8c7C(=O)N(C7CCC(=O)NC7=O)C8=O)nn6)CC5)cn4)ncc3F)cc2n1C(C)C (configuration not stated)

Activity [6]: inactive
Activity [7]: inactive
Activity [8]: inactive
SMILES: COc1ccc(C2=N[C@H](c3ccc(Cl)cc3)[C@H](c3ccc(Cl)cc3)N2C(=O)N2CCN(CC(=O)NCCOCCn3cc(CN4CCN(c5ccc(Nc6ncc7c(C)c(C(C)=O)c(=O)n(C8CCCC8)c7n6)nc5)CC4)nn3)C(=O)C2)c(OC(C)C)c1

DC50 [5]: > 0.1 µM
DC50 [1]: 0.0106 µM
SMILES: CC(=O)c1c(C)c2cnc(Nc3ccc(N4CCN(Cc5cn(CCCCCCNc6cccc7c6C(=O)N(C6CCC(=O)NC6=O)C7=O)nn5)CC4)cn3)nc2n(C2CCCC2)c1=O (configuration not stated)

DC50 [5]: > 0.5 µM
DC50 [1]: 0.13 µM
SMILES: Cc1nc2c(F)cc(-c3nc(Nc4ccc(CN5CCN(Cc6cn(CCOCCOCCNc7cccc8c7C(=O)N(C7CCC(=O)NC7=O)C8=O)nn6)CC5)cn4)ncc3F)cc2n1C(C)C (configuration not stated)

DC50 [5]: > 0.1 µM
DC50 [1]: 0.0816 µM
SMILES: CC(=O)c1c(C)c2cnc(Nc3ccc(N4CCN(Cc5cn(CCCCC#Cc6cccc7c6C(=O)N(C6CCC(=O)NC6=O)C7=O)nn5)CC4)cn3)nc2n(C2CCCC2)c1=O (configuration not stated)

Activity [1]: inactive
SMILES: CN(C)C(=O)c1cc2cnc(Nc3ccc(N4CCN(Cc5cn(CCOCCOCCNc6cccc7c6C(=O)N(C6CCC(=O)NC6=O)C7=O)nn5)CC4)cn3)nc2n1C1CCCC1 (configuration not stated)

DC50 [5]: > 0.1 µM
DC50 [1]: 0.0242 µM
SMILES: CC(=O)c1c(C)c2cnc(Nc3ccc(N4CCN(CC(=O)NCCOCCOCCNc5cccc6c5C(=O)N(C5CCC(=O)NC5=O)C6=O)CC4)cn3)nc2n(C2CCCC2)c1=O (configuration not stated)

IC50 (MM1.S): 0.2 µM
SMILES: CC(=O)c1c(C)c2cnc(Nc3ccc(N4CCNCC4)cn3)nc2n(C2CCCC2)c1=O [PALBOCICLIB]
Activity (JeKo-1): Active
Activity (RPMI-8226): Active
IC50 [11]: 0.045 µM
Activity (THP-1): Active
Activity (HL-60): Active

Activity [6]: inactive
Activity [7]: inactive
Activity [8]: inactive
SMILES: COc1ccc(C2=N[C@H](c3ccc(Cl)cc3)[C@H](c3ccc(Cl)cc3)N2C(=O)N2CCN(CC(=O)NCCOCCOCCOCCn3cc(CN4CCN(c5ccc(Nc6ncc7c(C)c(C(C)=O)c(=O)n(C8CCCC8)c7n6)nc5)CC4)nn3)C(=O)C2)c(OC(C)C)c1

SMILES: CC(=O)c1c(C)c2cnc(Nc3ccc(N4CCN(Cc5cn(CCOCCOCCNC(=O)[C@H](CC(C)C)NC(=O)[C@@H](O)[C@H](N)Cc6ccccc6)nn5)CC4)cn3)nc2n(C2CCCC2)c1=O
Activity (Homo sapiens [9]): inactive
Activity (Daoy): inactive
Activity (Homo sapiens [10]): inactive

SMILES: CC(=O)c1c(C)c2cnc(Nc3ccc(N4CCN(Cc5cn(CCOCCOCCOCCNC(=O)[C@H](CC(C)C)NC(=O)[C@@H](O)[C@H](N)Cc6ccccc6)nn5)CC4)cn3)nc2n(C2CCCC2)c1=O
Activity (Homo sapiens [9]): inactive
Activity (Daoy): inactive
Activity (Homo sapiens [10]): inactive

SMILES: CC(=O)c1c(C)c2cnc(Nc3ccc(N4CCN(Cc5cn(CCOCCNC(=O)[C@H](CC(C)C)NC(=O)[C@@H](O)[C@H](N)Cc6ccccc6)nn5)CC4)cn3)nc2n(C2CCCC2)c1=O
Activity (Homo sapiens [9]): inactive
Activity (Daoy): inactive
Activity (Homo sapiens [10]): inactive

Activity [1]: inactive
SMILES: CN(C)C(=O)c1cc2cnc(Nc3ccc(N4CCN(Cc5cn(CCOCCNc6cccc7c6C(=O)N(C6CCC(=O)NC6=O)C7=O)nn5)CC4)cn3)nc2n1C1CCCC1 (configuration not stated)

SMILES: CCN1C(=O)CCC(N2C(=O)c3cccc(NCCOCCOCCn4cc(CN5CCN(c6ccc(Nc7ncc8c(C)c(C(C)=O)c(=O)n(C9CCCC9)c8n7)nc6)CC5)nn4)c3C2=O)C1=O (configuration not stated)
Activity (JeKo-1): inactive
Activity (RPMI-8226): inactive
Activity (Homo sapiens [12]): inactive
Activity (MM1.S): inactive
Activity (THP-1): inactive
Activity (HL-60): inactive

SMILES: CCN1C(=O)CCC(N2C(=O)c3cccc(NCCOCCn4cc(CN5CCN(c6ccc(Nc7ncc8c(C)c(C(C)=O)c(=O)n(C9CCCC9)c8n7)nc6)CC5)nn4)c3C2=O)C1=O (configuration not stated)
Activity (JeKo-1): inactive
Activity (RPMI-8226): inactive
Activity (Homo sapiens [12]): inactive
Activity (MM1.S): inactive
Activity (THP-1): inactive
Activity (HL-60): inactive

Activity [2]: inactive
Activity [3]: inactive
Activity [4]: inactive
SMILES: CC(=O)c1c(C)c2cnc(Nc3ccc(N4CCN(Cc5cn(CCOCCNC(=O)CCC(=O)N[C@H](C(=O)N6C[C@H](O)C[C@H]6C(=O)NCc6ccc(-c7scnc7C)cc6)C(C)(C)C)nn5)CC4)cn3)nc2n(C2CCCC2)c1=O

Activity [2]: inactive
Activity [3]: inactive
Activity [4]: inactive
SMILES: CC(=O)c1c(C)c2cnc(Nc3ccc(N4CCN(Cc5cn(CCOCCOCCNC(=O)CCC(=O)N[C@H](C(=O)N6C[C@H](O)C[C@H]6C(=O)NCc6ccc(-c7scnc7C)cc6)C(C)(C)C)nn5)CC4)cn3)nc2n(C2CCCC2)c1=O

DC50 [5]: > 0.1 µM
DC50 [1]: 0.0011 µM
SMILES: CC(=O)c1c(C)c2cnc(Nc3ccc(N4CCN(CC(=O)NCCOCCNc5cccc6c5C(=O)N(C5CCC(=O)NC5=O)C6=O)CC4)cn3)nc2n(C2CCCC2)c1=O (configuration not stated)

DC50 [5]: > 0.5 µM
DC50 [1]: 0.0086 µM
SMILES: Cc1nc2c(F)cc(-c3nc(Nc4ccc(CN5CCN(Cc6cn(CCOCCNc7cccc8c7C(=O)N(C7CCC(=O)NC7=O)C8=O)nn6)CC5)cn4)ncc3F)cc2n1C(C)C (configuration not stated)
